pEC50: −log10 of the molar value. Calls of active or inactive are those of the source. The calls are words filed in the database; no cut-off is given here.
What was measured:
e-NPP1 = test: (§1) Stability of the compound assessed as human e-NPP1-mediated hydrolysis at pH 8.5 after 20 mins by HPLC analysis; format: ADME; conditions: human, human e-NPP1 enzyme, pH 8.5; read-out: Drug degradation
In short: (§2)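 Human NPP1 preparation preincubated 3 min at 37 °C in 1 mM CaCl2, 200 mM NaCl, 10 mM KCl, 100 mM Tris, pH 8.5. Started with 0.2 mM dinucleotide solution (added volume) and stopped after 20 min in ice-cold perchloric acid. Neutralised with KOH, then NMP formation followed by HPLC. Percent substrate hydrolysed is the mean of two experiments run in triplicate.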

P2Y purinoceptor 2 [1] = target: T1, P2Y purinoceptor 2 (Homo sapiens, UniProt P41231); test: Agonist activity at human P2Y purinoceptor 2 expressed in human 1321N1 cells assessed as increase in intracellular calcium concentration by spectrofluorimetry; format: functional, cell-based; conditions: for EC50: 1321-n1
P2Y purinoceptor 4 [2] = target: T2, P2Y purinoceptor 4 (Homo sapiens, UniProt P51582); test: Agonist activity at human P2Y purinoceptor 4 expressed in human 1321N1 cells assessed as increase in intracellular calcium concentration by spectrofluorimetry; format: functional, cell-based; conditions: 1321-n1
In short: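 1321N1 astrocytoma cells (no endogenous P2Y receptors) stably expressing hP2Y4, grown in DMEM with 5% FBS, penicillin/streptomycin and 500 μg/mL G-418. Fura-2-loaded cell suspensions; compounds applied at various concentrations, 37 °C, 10 mM Hepes-buffered saline pH 7.4 with 1 mM CaCl2/MgCl2. Peak [Ca2+]i rise by dual-excitation fluorometry gives EC50; UTP reference agonist; three experiments on separate days.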

P2Y purinoceptor 6 = P2Y purinoceptor 6 (Rattus norvegicus, UniProt Q63371); test: Agonist activity at rat P2Y purinoceptor 6 expressed in human 1321N1 cells assessed as increase in intracellular calcium concentration by spectrofluorimetry; format: functional, cell-based; conditions: read-out: EC50
In short: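 1321N1 astrocytoma cells lacking endogenous P2Y receptors, stably transfected with turkey P2Y1, human P2Y2, human P2Y4 or rat P2Y6, grown in DMEM with 5% FBS, penicillin/streptomycin and 500 µg/mL G-418. Fura-2-loaded cell suspensions were exposed at 37 °C in 10 mM Hepes-buffered saline, pH 7.4, with 1 mM CaCl2 and 1 mM MgCl2. Peak [Ca2+]i rise by dual-excitation spectrofluorometry across concentrations; EC50 from curve fits; three experiments on separate days per subtype.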

[3] = as §1; format: ADME; conditions: buffer, pH 8.5, 20 min; in short: as §2
[4] = Chemical stability of the compound at pH mimicking gastric juice acidity; format: physicochemical; conditions: simulated gi fluid
[5] = Chemical stability of the compound at physiological conditions; format: physicochemical
[6] = target: P2Y purinoceptor 1 (Meleagris gallopavo) (UniProt P49652); test: (§3) Agonist activity at turkey P2Y purinoceptor 1 expressed in human 1321N1 cells assessed as increase in intracellular calcium concentration by spectrofluorimetry; format: functional, cell-based
P2Y purinoceptor 1 = P2Y purinoceptor 1 (Meleagris gallopavo, UniProt P49652); test: as §3; format: functional, cell-based; conditions: read-out: EC50
[7] = target: P2Y purinoceptor 1 (Meleagris gallopavo) (UniProt P49652); test: Antagonist activity at turkey P2Y purinoceptor 1 expressed in human 1321N1 cells assessed as inhibition of 2-Sme-ADP-induced increase in intracellular calcium concentration by spectrofluorimetry; format: functional, cell-based
In short: (§4)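 Fura-2-loaded 1321N1 transfectants (turkey P2Y1, human P2Y2/P2Y4, rat P2Y6) in Hepes-buffered saline, pH 7.4, at 37 °C. Analogues were tested against equimolar reference agonist: 2-MeS-ADP for P2Y1, UTP for P2Y2/4, UDP for P2Y6. Blockade of the [Ca2+]i rise was followed by dual-excitation spectrofluorometry.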

P2Y purinoceptor 2 [8] = target: T1, P2Y purinoceptor 2; test: Antagonist activity at human P2Y purinoceptor 2 expressed in human 1321N1 cells assessed as inhibition of UTP-induced increase in intracellular calcium concentration by spectrofluorimetry; format: functional, cell-based; in short: as §4
P2Y purinoceptor 4 [9] = target: T2, P2Y purinoceptor 4; test: Antagonist activity at human P2Y purinoceptor 4 expressed in human 1321N1 cells assessed as inhibition of UTP-induced increase in intracellular calcium concentration by spectrofluorimetry; format: functional, cell-based; in short: as §4
[10] = target: P2Y purinoceptor 6 (Rattus norvegicus) (UniProt Q63371); test: Antagonist activity at rat P2Y purinoceptor 6 expressed in human 1321N1 cells assessed as inhibition of UDP-induced increase in intracellular calcium concentration by spectrofluorimetry; format: functional, cell-based; in short: as §4
[11] = target: P2Y purinoceptor 1 (Meleagris gallopavo) (UniProt P49652); test: Agonist activity at turkey P2Y purinoceptor 1 expressed in human 1321N1 cells assessed as increase in intracellular calcium concentration at 100 uM by spectrofluorimetry; format: functional, cell-based

Sequence of P2Y purinoceptor 6 (Q63371 whole entry): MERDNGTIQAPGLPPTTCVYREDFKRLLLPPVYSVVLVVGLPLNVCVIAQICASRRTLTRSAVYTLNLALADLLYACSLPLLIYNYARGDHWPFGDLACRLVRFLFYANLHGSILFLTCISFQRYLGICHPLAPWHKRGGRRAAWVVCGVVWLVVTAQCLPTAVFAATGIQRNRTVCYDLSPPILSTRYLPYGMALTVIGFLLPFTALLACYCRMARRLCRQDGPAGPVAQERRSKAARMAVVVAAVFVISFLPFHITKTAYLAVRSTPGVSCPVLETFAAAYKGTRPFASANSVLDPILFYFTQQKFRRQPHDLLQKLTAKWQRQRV
T1 sequence (P41231 whole entry): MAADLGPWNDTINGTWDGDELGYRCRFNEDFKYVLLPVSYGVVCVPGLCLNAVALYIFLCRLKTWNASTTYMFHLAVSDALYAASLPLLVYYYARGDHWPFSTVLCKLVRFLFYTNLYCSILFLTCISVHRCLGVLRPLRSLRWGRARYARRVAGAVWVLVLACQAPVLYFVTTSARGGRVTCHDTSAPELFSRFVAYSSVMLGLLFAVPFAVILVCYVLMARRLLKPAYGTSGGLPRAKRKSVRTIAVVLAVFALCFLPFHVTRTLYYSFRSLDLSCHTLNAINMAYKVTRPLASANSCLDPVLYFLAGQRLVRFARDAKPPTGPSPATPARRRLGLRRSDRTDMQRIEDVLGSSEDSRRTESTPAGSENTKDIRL
T2 sequence (P51582 whole entry): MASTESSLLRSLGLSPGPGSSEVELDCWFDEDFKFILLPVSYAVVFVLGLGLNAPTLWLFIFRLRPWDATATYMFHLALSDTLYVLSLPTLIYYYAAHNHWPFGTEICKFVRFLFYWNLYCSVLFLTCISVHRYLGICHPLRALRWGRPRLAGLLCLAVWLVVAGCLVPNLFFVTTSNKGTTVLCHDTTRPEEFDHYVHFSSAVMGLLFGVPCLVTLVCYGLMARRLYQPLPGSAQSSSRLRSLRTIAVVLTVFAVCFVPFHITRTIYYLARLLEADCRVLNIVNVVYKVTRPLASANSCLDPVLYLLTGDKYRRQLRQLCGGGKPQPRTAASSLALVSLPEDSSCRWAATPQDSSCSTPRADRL
Sequence of P2Y purinoceptor 1 (P49652 whole entry): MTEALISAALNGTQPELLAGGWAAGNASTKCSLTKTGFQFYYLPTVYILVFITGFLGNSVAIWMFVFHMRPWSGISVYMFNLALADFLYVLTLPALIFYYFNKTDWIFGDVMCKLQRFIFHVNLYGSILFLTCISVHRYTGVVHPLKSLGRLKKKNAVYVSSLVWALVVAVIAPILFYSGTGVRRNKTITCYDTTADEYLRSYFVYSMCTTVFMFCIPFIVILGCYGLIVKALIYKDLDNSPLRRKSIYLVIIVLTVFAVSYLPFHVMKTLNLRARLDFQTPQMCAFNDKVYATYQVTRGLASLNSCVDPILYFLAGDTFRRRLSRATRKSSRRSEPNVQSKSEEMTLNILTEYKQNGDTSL
Sequence of P2Y purinoceptor 1 (Meleagris gallopavo) (P49652 whole entry): as above
Sequence of P2Y purinoceptor 6 (Rattus norvegicus) (Q63371 whole entry): as the sequence (Q63371 whole entry) above

Structure (SMILES)	metabolised at 20 min (e-NPP1)	EC50 (P2Y purinoceptor 2 [1])	EC50 (P2Y purinoceptor 4 [2])	pEC50 (P2Y purinoceptor 6)	pEC50 (P2Y purinoceptor 1)	also measured
O=c1ccn([C@@H]2O[C@H](COP(=O)(O)OP(=O)(O)OP(=O)(O)OC[C@H]3O[C@@H](n4ccc(=O)[nH]c4=O)[C@H](O)[C@@H]3O)[C@@H](O)[C@H]2O)c(=O)[nH]1	21%	–	–	–	–	–
BP(=O)(OP(=O)(O)OC[C@H]1O[C@@H](n2ccc(=O)[nH]c2=O)[C@H](O)[C@@H]1O)OP(=O)(O)OC[C@H]1O[C@@H](n2ccc(=O)[nH]c2=O)[C@H](O)[C@@H]1O.CCCCN(CCCC)CCCC.CCCCN(CCCC)CCCC.CCCCN(CCCC)CCCC	–	–	–	–	–	Stability [3]: Stable; Stability [4]: Stable; Stability [5]: Stable; Activity [6]: inactive; Activity (P2Y purinoceptor 2 [1]): inactive
BP(=O)(OC[C@H]1O[C@@H](n2ccc(=O)[nH]c2=O)[C@H](O)[C@@H]1O)OP(=O)(O)OP(=O)(O)OC[C@H]1O[C@@H](n2ccc(=O)[nH]c2=O)[C@H](O)[C@@H]1O.CCCCN(CCCC)CCCC.CCCCN(CCCC)CCCC.CCCCN(CCCC)CCCC (stereo in doubt; 11A)	–	Not Active	Not Active	6.14	5.36	Drug degradation ([3]; 20 min): 0%
BP(=O)(OC[C@H]1O[C@@H](n2ccc(=O)[nH]c2=O)[C@H](O)[C@@H]1O)OP(=O)(O)OP(=O)(O)OP(=O)(O)OC[C@H]1O[C@@H](n2ccc(=O)[nH]c2=O)[C@H](O)[C@@H]1O.CCCCN(CCCC)CCCC.CCCCN(CCCC)CCCC.CCCCN(CCCC)CCCC.CCCCN(CCCC)CCCC (stereo in doubt; 13B)	–	–	–	–	–	Activity [7]: inactive; Activity (P2Y purinoceptor 2 [8]): inactive; Activity (P2Y purinoceptor 4 [9]): inactive; Activity [10]: inactive; Activity [11]: Active
Nc1ncnc2c1ncn2[C@@H]1O[C@H](COP(=O)(O)OP(=O)(O)OP(=O)(O)OP(=O)(O)OC[C@H]2O[C@@H](n3ccc(=O)[nH]c3=O)[C@H](O)[C@@H]2O)[C@@H](O)[C@H]1O	18%	–	–	–	–	–
BP(=O)(OP(=O)(O)OP(=O)(O)OC[C@H]1O[C@@H](n2cnc3c(N)ncnc32)[C@H](O)[C@@H]1O)OP(=O)(O)OP(=O)(O)OC[C@H]1O[C@@H](n2cnc3c(N)ncnc32)[C@H](O)[C@@H]1O.CCCCN(CCCC)CCCC.CCCCN(CCCC)CCCC.CCCCN(CCCC)CCCC.CCCCN(CCCC)CCCC.CCCCN(CCCC)CCCC	–	–	–	–	–	Stability [3]: Unstable; Stability [4]: Stable; Stability [5]: Stable; Activity [6]: Active; Activity (P2Y purinoceptor 2 [1]): inactive

Second part, led by results:

metabolised at 20 min (e-NPP1)	EC50 (P2Y purinoceptor 2 [1])	EC50 (P2Y purinoceptor 4 [2])	pEC50 (P2Y purinoceptor 6)	pEC50 (P2Y purinoceptor 1)	Structure (SMILES)	also measured
1.5%	Not Active	Not Active	5.89	–	BP(=O)(OP(=O)(O)OC[C@H]1O[C@@H](n2cnc3c(N)ncnc32)[C@H](O)[C@@H]1O)OP(=O)(O)OP(=O)(O)OC[C@H]1O[C@@H](n2ccc(=O)[nH]c2=O)[C@H](O)[C@@H]1O.CCCCN(CCCC)CCCC.CCCCN(CCCC)CCCC.CCCCN(CCCC)CCCC.CCCCN(CCCC)CCCC (stereo in doubt; 8A)	–
3%	–	Not Active	4.68	6.30	BP(=O)(OP(=O)(O)OC[C@H]1O[C@@H](n2ccc(=O)[nH]c2=O)[C@H](O)[C@@H]1O)OP(=O)(O)OP(=O)(O)OC[C@H]1O[C@@H](n2cnc3c(N)ncnc32)[C@H](O)[C@@H]1O.CCCCN(CCCC)CCCC.CCCCN(CCCC)CCCC.CCCCN(CCCC)CCCC.CCCCN(CCCC)CCCC (stereo in doubt; 9A)	–
1.6%	Not Active	Not Active	–	5.52	BP(=O)(OP(=O)(O)OC[C@H]1O[C@@H](n2cnc3c(N)ncnc32)[C@H](O)[C@@H]1O)OP(=O)(O)OP(=O)(O)OC[C@H]1O[C@@H](n2cnc3c(N)ncnc32)[C@H](O)[C@@H]1O.CCCCN(CCCC)CCCC.CCCCN(CCCC)CCCC.CCCCN(CCCC)CCCC.CCCCN(CCCC)CCCC (stereo in doubt; 6A)	–
